From ChEMBL document CHEMBL5724801, “EUbOPEN Chemogenomics Library - Multiplex” (2024)
Values joined by “and” are separate entries in the source; they are usually repeats but may differ in a detail not shown here. Equal values may be shown once.

Each molecule was assayed on Fibroblast (assay: Multiplex assay against human fibroblast). Conditions: 12 h, 1 µM, compound concentration 1 uM.
Format: toxicity, cell-based
Method in brief: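 Live cells were stained at seeding with Hoechst33342, BioTracker Green Microtubule Cytoskeleton Dye, MitoTracker Red and Annexin V Alexa Fluor 680, then imaged on a CQ1 microscope at 37°C and 5% CO2 after compound addition. CellPathfinder machine-learning gating split cells into Hoechst high-intensity objects or normal cells. Normal cells were split into healthy, pyknosed or fragmented nuclei, and pyknosed cells into mitotic or apoptotic. Tubulin, mitochondrial-mass and membrane-permeability phenotypes are per cents of healthy-nucleus cells.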
With `Cc1cc(NC(=O)NCCN2CCC(O)(Cc3ccccc3)CC2)c2ccccc2n1` [PALOSURAN] the “Population Apoptotic (%)” value was 37% and 40%, the “Population Fragmented Nuclei (%)” value was 10% and 26% and the “Population Healthy Nuclei (%)” value was 77% and 44%. The “Population Hoechst High Intensity Objects (%)” value was 2% and 9%, the “Population Membrane Permeable-Phenotype (%)” value was 3% and 1% and the “Population Mitotic Cells (%)” value was 62% and 59%. The “Population Normal (%)” value was 97% and 90%, the “Population Pyknosed Nuclei (%)” value was 12% and 28% and the “Population Tubulin-Different-Phenotype (%)” value was 19% and 46%. The “Total Cell Count” value was 133 and 143. In the case of `C[C@H](NC(=O)c1c(C(F)F)nn(C)c1Oc1cccc(C(F)(F)F)c1)c1ccc(C(=O)O)cc1` [PALUPIPRANT], the “Population Apoptotic (%)” value is reported as 26% and 24%, the “Population Fragmented Nuclei (%)” value is reported as 29% and 23% and the “Population Healthy Nuclei (%)” value is reported as 57% and 52%. For the same molecule, the “Population Hoechst High Intensity Objects (%)” value was 5% and 6%, the “Population Membrane Permeable-Phenotype (%)” value was 0% and 11% and the “Population Mitochondria Different-Phenotype (%)” value was 4% and 6%. The “Population Mitotic Cells (%)” value was 73% and 75%, the “Population Normal (%)” value was 94% and 93% and the “Population Pyknosed Nuclei (%)” value was 12% and 23%. For the same molecule, the “Population Tubulin-Different-Phenotype (%)” value was 23% and 55% and the “Total Cell Count” value was 187 and 148.

Same assay, conditions: 12 h, 10 µM, compound concentration 10 uM
For `Cc1cc(NC(=O)NCCN2CCC(O)(Cc3ccccc3)CC2)c2ccccc2n1` [PALOSURAN], the “Population Apoptotic (%)” value was 40% and 41%, the “Population Fragmented Nuclei (%)” value was 14% and 28% and the “Population Healthy Nuclei (%)” value was 69% and 49%. The “Population Hoechst High Intensity Objects (%)” value was 1% and 6%, the “Population Membrane Permeable-Phenotype (%)” value was 0% and 3% and the “Population Mitochondria Different-Phenotype (%)” value was 13% and 3%. The “Population Mitotic Cells (%)” value was 59% and 58%, the “Population Normal (%)” value was 98% and 93% and the “Population Pyknosed Nuclei (%)” value was 15% and 22%. The “Population Tubulin-Different-Phenotype (%)” value was 37% and 51% and the “Total Cell Count” value was 178 and 113. For `C[C@H](NC(=O)c1c(C(F)F)nn(C)c1Oc1cccc(C(F)(F)F)c1)c1ccc(C(=O)O)cc1` [PALUPIPRANT], the “Population Apoptotic (%)” value was 45% and 35%, the “Population Healthy Nuclei (%)” value was 70% and 35% and the “Population Mitochondria Different-Phenotype (%)” value was 6% and 13%. For the same molecule, the “Population Mitotic Cells (%)” value was 55% and 64%, the “Population Normal (%)” value was 97% and 85% and the “Population Pyknosed Nuclei (%)” value was 16% and 22%. For the same molecule, the “Population Tubulin-Different-Phenotype (%)” value was 45% and 60% and the “Total Cell Count” value was 126 and 149.

Same assay, conditions: 24 h, 1 µM, compound concentration 1 uM
With `Cc1cc(NC(=O)NCCN2CCC(O)(Cc3ccccc3)CC2)c2ccccc2n1` [PALOSURAN] the “Population Apoptotic (%)” value was 53% and 40%, the “Population Fragmented Nuclei (%)” value was 15% and 27% and the “Population Healthy Nuclei (%)” value was 73% and 50%. The “Population Hoechst High Intensity Objects (%)” value was 2% and 6%, the “Population Mitochondria Different-Phenotype (%)” value was 0% and 21% and the “Population Mitotic Cells (%)” value was 46% and 60%. For the same molecule, the “Population Normal (%)” value was 97% and 93%, the “Population Pyknosed Nuclei (%)” value was 10% and 22% and the “Total Cell Count” value was 129 and 119. `C[C@H](NC(=O)c1c(C(F)F)nn(C)c1Oc1cccc(C(F)(F)F)c1)c1ccc(C(=O)O)cc1` [PALUPIPRANT] was tested, and the “Population Apoptotic (%)” value was 40% and 42%, the “Population Fragmented Nuclei (%)” value was 32% and 26% and the “Population Healthy Nuclei (%)” value was 58% and 53%. For the same molecule, the “Population Hoechst High Intensity Objects (%)” value was 5% and 7%, the “Population Membrane Permeable-Phenotype (%)” value was 1% and 8% and the “Population Mitochondria Different-Phenotype (%)” value was 4% and 5%. For the same molecule, the “Population Mitotic Cells (%)” value was 60% and 57%, the “Population Normal (%)” value was 94% and 92% and the “Population Pyknosed Nuclei (%)” value was 8% and 20%. For the same molecule, the “Total Cell Count” value was 178 and 141.

Same assay, conditions: 24 h, 10 µM, compound concentration 10 uM
With `Cc1cc(NC(=O)NCCN2CCC(O)(Cc3ccccc3)CC2)c2ccccc2n1` [PALOSURAN] the “Population Apoptotic (%)” value was 42% and 60%, the “Population Fragmented Nuclei (%)” value was 14% and 30% and the “Population Healthy Nuclei (%)” value was 77% and 47%. For the same molecule, the “Population Hoechst High Intensity Objects (%)” value was 1% and 3%, the “Population Membrane Permeable-Phenotype (%)” value was 0% and 3% and the “Population Mitochondria Different-Phenotype (%)” value was 8% and 1%. For the same molecule, the “Population Mitotic Cells (%)” value was 57% and 40%, the “Population Normal (%)” value was 98% and 96% and the “Population Pyknosed Nuclei (%)” value was 8% and 22%. For the same molecule, the “Population Tubulin-Different-Phenotype (%)” value was 37% and 48% and the “Total Cell Count” value was 178 and 117. With `C[C@H](NC(=O)c1c(C(F)F)nn(C)c1Oc1cccc(C(F)(F)F)c1)c1ccc(C(=O)O)cc1` [PALUPIPRANT] the “Population Apoptotic (%)” value was 60% and 38%, the “Population Fragmented Nuclei (%)” value was 18% and 40% and the “Population Healthy Nuclei (%)” value was 62% and 42%. The “Population Hoechst High Intensity Objects (%)” value was 5% and 10%, the “Population Mitochondria Different-Phenotype (%)” value was 7% and 3% and the “Population Mitotic Cells (%)” value was 39% and 61%. For the same molecule, the “Population Normal (%)” value was 94% and 89%, the “Population Pyknosed Nuclei (%)” value was 18% and 17% and the “Population Tubulin-Different-Phenotype (%)” value was 35% and 51%. For the same molecule, the “Total Cell Count” value was 131 and 138.

Same assay, conditions: 48 h, 1 µM, compound concentration 1 uM
With `Cc1cc(NC(=O)NCCN2CCC(O)(Cc3ccccc3)CC2)c2ccccc2n1` [PALOSURAN] the “Population Apoptotic (%)” value was 50% and 61%, the “Population Fragmented Nuclei (%)” value was 16% and 42% and the “Population Healthy Nuclei (%)” value was 72% and 44%. The “Population Hoechst High Intensity Objects (%)” value was 3% and 7%, the “Population Membrane Permeable-Phenotype (%)” value was 0% and 14% and the “Population Mitotic Cells (%)” value was 50% and 38%. For the same molecule, the “Population Normal (%)” value was 96% and 92%, the “Population Pyknosed Nuclei (%)” value was 11% and 13% and the “Total Cell Count” value was 126 and 149. `C[C@H](NC(=O)c1c(C(F)F)nn(C)c1Oc1cccc(C(F)(F)F)c1)c1ccc(C(=O)O)cc1` [PALUPIPRANT] was tested, and the “Population Apoptotic (%)” value was 53%, the “Population Fragmented Nuclei (%)” value was 34% and 30% and the “Population Healthy Nuclei (%)” value was 57% and 50%. The “Population Hoechst High Intensity Objects (%)” value was 11% and 3%, the “Population Membrane Permeable-Phenotype (%)” value was 0% and 4% and the “Population Mitochondria Different-Phenotype (%)” value was 4%. For the same molecule, the “Population Mitotic Cells (%)” value was 46%, the “Population Normal (%)” value was 88% and 96% and the “Population Pyknosed Nuclei (%)” value was 7% and 19%. For the same molecule, the “Population Tubulin-Different-Phenotype (%)” value was 29% and 53% and the “Total Cell Count” value was 184 and 147.

Same assay, conditions: 48 h, 10 µM, compound concentration 10 uM
For `Cc1cc(NC(=O)NCCN2CCC(O)(Cc3ccccc3)CC2)c2ccccc2n1` [PALOSURAN], the “Population Apoptotic (%)” value was 55% and 61%, the “Population Fragmented Nuclei (%)” value was 19% and 38% and the “Population Healthy Nuclei (%)” value was 69% and 44%. The “Population Hoechst High Intensity Objects (%)” value was 5% and 2%, the “Population Membrane Permeable-Phenotype (%)” value was 0% and 2% and the “Population Mitochondria Different-Phenotype (%)” value was 10% and 6%. For the same molecule, the “Population Mitotic Cells (%)” value was 44% and 38%, the “Population Normal (%)” value was 94% and 97% and the “Population Pyknosed Nuclei (%)” value was 10% and 16%. The “Population Tubulin-Different-Phenotype (%)” value was 36% and 61% and the “Total Cell Count” value was 186 and 112. `C[C@H](NC(=O)c1c(C(F)F)nn(C)c1Oc1cccc(C(F)(F)F)c1)c1ccc(C(=O)O)cc1` [PALUPIPRANT] was tested, and the “Population Apoptotic (%)” value was 73% and 60%, the “Population Fragmented Nuclei (%)” value was 20% and 45% and the “Population Healthy Nuclei (%)” value was 60% and 45%. For the same molecule, the “Population Hoechst High Intensity Objects (%)” value was 4% and 13%, the “Population Membrane Permeable-Phenotype (%)” value was 1% and 10% and the “Population Mitochondria Different-Phenotype (%)” value was 8% and 6%. For the same molecule, the “Population Mitotic Cells (%)” value was 26% and 40%, the “Population Normal (%)” value was 95% and 86% and the “Population Pyknosed Nuclei (%)” value was 18% and 9%. The “Population Tubulin-Different-Phenotype (%)” value was 46% and 50% and the “Total Cell Count” value was 130 and 122.
